Bioassay records as filed in PubChem BioAssay.
This is a sample that favours compounds with a hit; in the whole collection about 2.8% have one here.
Rtt109 Vps75: inhibitors of C. albicans Rtt109/Vps75 HAT, primary screen, biochemical, ThioGlo CoA-SH fluorescence, plate reader. purified Rtt109/Vps75, 4 h. 0.16% of 330,000 active. inhibition, % at 34.9 µM. AID 540336, 2011;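 active = inhibition of at least 50% in every replicate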
GRIN3A LBD mod: binders of NR3A ligand-binding domain, primary screen, biophysical, differential scanning fluorimetry, uHTS. Glutamate receptor ionotropic, NMDA 3A (GRIN3A) ligand-binding domain. NR3A LBD differential scanning fluorimetry, Tm shift; 0% = protein alone, 100% = glycine-bound protein. Tm shift relative to glycine control, % at 25 µM. 2.5% of 340,000 active. AID 1259313, 2017;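 active = melting temperature shift of at least 10% of the positive control shift, at one fixed dose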
JMJD2C inh: inhibitors of GASC-1 histone demethylase, primary screen, biochemical, fluorescence, DELFIA europium; Lysine-specific demethylase 4C (Homo sapiens), Q9H3R0; GST-JMJD2C(1-420) H3K9me3 demethylation; inhibition, % at 2.35 µM; 0.069% of 330,000 active; AID 2099, 2009;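 active = more than half of a compound's replicate wells show inhibition beyond 50%, single wells judged on their own value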;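 note: signal counts dimethyl H3K9 product captured on neutravidin plate; 0% = median of DMSO wells and 100% = 0.3 times that DMSO median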
Target sequence (Q9H3R0 1-420 limits assumed): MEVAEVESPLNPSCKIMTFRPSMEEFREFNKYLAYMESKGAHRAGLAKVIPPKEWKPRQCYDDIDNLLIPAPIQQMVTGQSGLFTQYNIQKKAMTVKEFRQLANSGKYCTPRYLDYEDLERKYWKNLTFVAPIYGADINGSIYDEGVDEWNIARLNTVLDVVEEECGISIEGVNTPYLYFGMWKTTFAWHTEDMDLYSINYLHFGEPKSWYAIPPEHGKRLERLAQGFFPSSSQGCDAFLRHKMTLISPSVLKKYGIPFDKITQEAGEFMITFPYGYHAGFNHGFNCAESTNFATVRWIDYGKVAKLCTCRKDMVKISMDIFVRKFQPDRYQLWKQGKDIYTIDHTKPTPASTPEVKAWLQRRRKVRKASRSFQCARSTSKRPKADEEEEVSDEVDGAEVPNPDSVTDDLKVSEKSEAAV
T cell modulator: modulators of CD8 T cell-vesicle binding, primary screen, mouse 2C CD8+ T cells, flow cytometry | 2C CD8+ T cell-vesicle binding; hits give low values | response (vesicle binding), % at 7 µM | 0.068% of 330,000 active | AID 2052, 2009;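 active = response, share of CD8 T cells binding vesicles, and their 90th percentile fluorescence all below set limits, cut at about 80% in these data, passing the limit was not always enough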;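 note: values below 100% mean blocked vesicle binding to the CD8+ T cells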
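Benchmarks: naked versus QL9-loaded vesicles / Assay system: purified 2C TCR transgenic mouse naive CD8+ T cells / Technique: high-throughput flow cytometry with anti-B7-1 and anti-CD8 staining / Timing: Cell–vesicle co-incubation 1.5 h at 37 °C, staining 20 min on ice / Read-out: percent CD8+ FL2 mean versus row control / Probe or stimulus: QL9-loaded Drosophila micro-vesicles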
An asterisk follows results filed as active; i = inactive; · = not tested or not shown.

SMILES | Rtt109 Vps75 | GRIN3A LBD mod | JMJD2C inh | T cell modulator
Cc1ccc(SCC(=O)OCC(=O)NCCc2ccc(S(N)(=O)=O)cc2)c(C)c1 | -3.2 | 1.2 | -5.9 | 221.4
O=C(Nc1nc2c(F)cc(F)cc2s1)C1CC1 | 1.3 | -1.4 | -19.1 | 412.6
COc1cc2nc(SCc3ccc(Cl)cc3Cl)n(Cc3cccs3)c(=N)c2cc1OC | -1.9 | 22.1* | -9.1 | 193.5
COC(=O)/C=C1/SC(=NC(=O)c2ccccc2)NC1=O | -1.2 | -8.2 | -6.7 | 171.9
CCC(=O)Nc1ccc(NC(=S)NC(=O)c2oc3ccccc3c2C)cc1 | 0.4 | 2.4 | 4.5 | 309.2
COc1ccc(OC)c(S(=O)(=O)N2CCC(C(=O)NCCc3ccc(OC)c(OC)c3)CC2)c1 | 2.8 | 10.9* | -20.5 | 133.8
N#C/C(=C\c1cccnc1)C(=O)Nc1ccc(Cl)cc1 | 0.6 | 3.5 | -3.5 | 0.0
COc1ccc(C=O)c(OCc2cn(CC(=O)c3ccc(O)cc3)nn2)c1 | 4.5 | 0.3 | · | ·
Cc1ccc(NC(=O)CS(=O)CC(=O)NCCCc2ccccc2)cc1Cl (stereo not given) | -1.2 | -4.2 | -3.9 | 243.0
NS(=O)(=O)c1ccc(Nc2ccc3cc(S(=O)(=O)N4CCCCC4)ccc3n2)cc1 | 36.0 | 36.8* | 3.6 | 457.2
CCCN1C(=O)/C(=C/c2ccco2)SC1=Nc1ccc(OC)cc1 | 0.5 | 20.9* | -6.3 | 233.1
Cc1ccc(-n2cc(C(=O)c3cc(Cl)ccc3O)cc(C#N)c2=O)cc1 | -5.2 | 2.1 | 6.0 | 399.5
Cc1ccc(S(=O)(=O)N2CCOCC2)cc1NC(=O)CSc1nc2ccccc2c(=O)n1Cc1ccccc1 | 16.3 | 14.4* | -9.9 | 147.4
O=C(N/N=C/c1ccc(F)cc1)c1cc(-c2ccc3c(c2)OCO3)n[nH]1 | -8.5 | 29.2* | 7.0 | 245.8
COC(=O)c1ccc(NC(=O)NC2CCCCC2)cc1 | -18.1 | -1.7 | 3.5 | 167.7
O=C(Nc1ccc(Nc2ccccc2)cc1)c1ccc(Br)cc1 | 18.7 | 36.3* | -13.3 | 291.2
COc1ccc(/C=N\NS(=O)(=O)c2ccc(C)cc2)cc1COc1ccccc1[N+](=O)[O-] | -2.6 | 11.6* | 3.8 | 910.2
CCOc1ccc(NC(=O)c2ccccc2NC(=O)CN(C)CC(=O)Nc2ccc(C)cc2)cc1 | 34.5 | -5.7 | -5.7 | 419.2
CSc1ccc(S(=O)(=O)NCC(=O)OCC(=O)NCc2cccs2)cc1[N+](=O)[O-] | 5.9 | -5.7 | 0.0 | 417.5
Cc1c(Cl)cccc1NC(=O)CNC(=O)C1CCN(C(=O)Nc2ccccc2)CC1 | 6.4 | 1.4 | 23.0 | 370.0
CCOc1ccc(NC(=S)Nc2cc(-c3ccccc3)[nH]n2)cc1 | 2.1 | 14.5* | 1.9 | 76.1
COc1ccc2c(c1)-c1c(sn(-c3ccc(OC)c(OC)c3)c1=S)C(C)(C)N2 | 0.9 | -10.4 | -18.5 | 70.3*
O=C(N/N=C/c1cc2c(cc1Br)OCO2)c1ccccn1 | · | -1.3 | 2.8 | 261.1
Cc1ccc2oc(C(=O)NCC(c3ccco3)N(C)C)c(C)c2c1 (stereo not given) | 30.8 | 0.3 | 6.8 | i
N#Cc1cc(-c2ccccc2)oc1/N=C/c1ccccc1O | 6.4 | 18.1* | 2.9 | 407.3
SMILES | Rtt109 Vps75 | GRIN3A LBD mod | JMJD2C inh | T cell modulator
N#C/C(=N\Nc1cccc([N+](=O)[O-])c1)C(=O)c1ccc(Br)cc1 | 1.9 | 28.5* | -1.7 | 284.5
CC(=O)c1ccc(NS(=O)(=O)c2ccc(N/C=C/C(=O)c3ccc(F)cc3)cc2)cc1 | 0.0 | 15.9* | -16.8 | 350.6
CCN(CC)S(=O)(=O)c1ccc2oc(C(=O)NCCN3CCOCC3)c(C)c2c1 | -7.0 | 58.1* | 13.4 | 460.4
O=C(O)c1ccccc1C=NNc1ccc([N+](=O)[O-])cn1 | 8.9 | 0.2 | · | ·
CSc1ccc(OCC(=O)Nc2ccc(N3CCOCC3)c(Cl)c2)cc1 | -22.1 | -9.8 | -11.7 | ·
CC(C)c1csc(CN2CCCC(CNC(=O)c3cccc4ccccc34)C2)n1 (stereo not given) | 20.3 | -0.7 | -9.4 | 177.1
Cc1ccc(NC(=O)Nc2ccnc(-c3cccnc3)n2)cc1 | -0.3 | 34.0* | · | 654.7
O=C(Nc1cccc(Cl)c1)Nc1sccc1-c1nc2ccccc2s1 | -5.7 | 28.6* | -20.8 | 417.9
CCc1ccc(NC(=O)COc2ccc(/C=C(/C#N)c3nc4ccccc4[nH]3)cc2OC)cc1 | -4.5 | 30.0* | 10.6 | 189.4
COc1ccc(-c2nn(-c3ccccc3)cc2C(=O)N(C)CC(=O)Nc2cccc(F)c2)cc1 | 10.9 | 11.3* | -5.5 | 387.3
COc1ccc(NC(=O)c2ccc(C)cc2Cl)c([N+](=O)[O-])c1 | -18.2 | 11.3* | 0.1 | 177.9
COc1ccc(C/C(N)=N/OC(=O)c2cccc([N+](=O)[O-])c2)cc1 | -1.9 | 13.7* | 4.7 | 219.5
CC(=O)c1ccc(NC(=O)CN2C(=O)/C(=C/C=C/c3ccccc3)SC2=S)cc1 | 5.5 | 9.3 | -27.0 | 290.4
COc1cc(C)c(CN2CCC(n3nccc3NC(=O)C3CCOC3)CC2)cc1C (stereo not given) | 2.3 | 0.8 | 1.0 | 567.3
Cc1ccc(S(=O)(=O)N2CCN(CC(=O)NCC3(N4CCOCC4)CCCCC3)CC2)cc1 | 7.6 | -1.9 | · | ·
CC(C)(C)C1CCC2(CC1)C(C#N)=C(SCC(=O)NC1CCCCC1)NC(=O)C2C#N (stereo not given) | 19.2 | 12.4* | 18.1 | 359.4
Cc1ccc(CNC(=O)C2CCN(C(=O)Nc3ccc(C)cc3)CC2)cc1 | 11.0 | -2.5 | -9.9 | ·
CCOc1ccc(C(NC(=O)/C=C/c2ccco2)c2ccc(OC)c(OC)c2)cc1 (stereo not given) | -3.0 | 10.2* | 6.7 | 173.0
COc1ccc(CCNc2ccc(C(CC(N)=O)NC(=O)c3cc(OC)ccc3OC)cc2[N+](=O)[O-])cc1 (stereo not given) | 0.8 | 42.3* | -23.2 | 372.6
NNC(=S)Nc1ccc(S(=O)(=O)N2CCOCC2)cc1 | 4.9 | -0.1 | -1.9 | 196.0
COc1ccc2c(c1)c(=O)oc1c(C)c(OC(C)C(=O)N[C@@H](Cc3c[nH]c4ccc(O)cc34)C(=O)O)ccc12 (stereo not given in full) | 3.0 | -3.2 | -27.0 | i
O=C(O)c1cc(S(=O)(=O)NCCOc2ccccc2)ccc1Cl | 11.9 | 0.3 | -0.4 | 568.8
O=C(CSc1nnc(SCc2cccc3ccccc23)s1)N/N=C/c1c[nH]c2ccccc12 | -9.0 | 22.4* | 0.4 | 224.2
O=C(CSc1ncn(-c2ccccc2)n1)Nc1nc2ccccc2s1 | -8.6 | 21.9* | 1.4 | 396.8
O=C(COc1ncnc2c1cnn2-c1ccccc1)Nc1ccc(S(=O)(=O)N2CCCCC2)cc1 | 7.2 | 18.0* | -17.8 | 369.0
CC1CCCC(NC(=O)COC(=O)/C=C/c2ccc([N+](=O)[O-])cc2)C1C (stereo not given) | 2.4 | -1.6 | -2.1 | 219.1
O=C(CSc1nc(-c2ccc(F)cc2)cs1)NCC1CCCO1 (stereo not given) | -2.2 | 0.6 | -1.3 | 372.9
CCCCOc1ccc(/C=N/NC(=O)c2csc(C)c2C)cc1 | -11.6 | 28.1* | -5.0 | 219.0
